Measurements gathered from unrelated publications.
Lines come from different studies, so protocols differ.
PDGFRB: Platelet-derived growth factor receptor beta (PDGFRB, Homo sapiens, UniProt P09619)
DYRK1A: Dual specificity tyrosine-phosphorylation-regulated kinase 1A (DYRK1A, Homo sapiens, UniProt Q13627)

Nc1ncnc2c1ncn2[C@@H]1O[C@H](COP(=O)(O)OP(=O)(O)OP(=O)(O)O)[C@@H](O)[C@H]1O — Km (Inositol-tetrakisphosphate 1-kinase (Homo sapiens, UniProt Q13572); enzyme activity, substrate, ADP detection): 2.7 µM
Cc1cc(O)c(-c2ccc([C@@H](C)CN(C)C)cc2)c2c1[nH]c(=O)c1sccc12 — inhibition (Ephrin type-B receptor 3 (EPHB3, Homo sapiens, UniProt P54753); cell-free assay, inhibitor; 0.1 µM): -4.48%
C1=C/COCc2cc(ccc2OCCN2CCCC2)Nc2nccc(n2)-c2cccc(c2)COC/1 — remaining binding (PDGFRB; binding; 0.1 µM): 32%
Cc1cc(F)cc2c(CCC(=O)N[C@@H]3C(=O)NC[C@H]3O)c(-c3ccc(F)cc3)[nH]c12 — inhibition (Muscarinic acetylcholine receptor M3 (CHRM3, Homo sapiens, UniProt P20309); cell-free assay; 10 µM): 0%
Nc1cc(-c2ccncc2)cs1 — inhibition (DYRK1A; enzyme activity, inhibitor, ADP detection; 10 µM): 25.6%
CC(=O)ON=C1C=CC(=C(C#N)c2ccccc2)C=C1 — activity vs control (DYRK1A; enzyme activity, inhibitor, ADP detection; 20 µM): 82%
CCCCC(=O)Nc1ccc(-c2ccc3ncn(CCC)c(=O)c3c2)cn1 — remaining binding (Ephrin type-A receptor 7 (EPHA7, Homo sapiens, UniProt Q15375); binding, competition with immobilised ligand; 0.5 µM): 100%
NC/C(=C\F)COc1cccc(Cn2c(=S)[nH]c(=O)c3[nH]cnc32)c1 — inhibition (Alpha-1D adrenergic receptor (ADRA1D, Homo sapiens, UniProt P25100); ligand displacement, radioligand; 10 µM): < 50%
Cc1nc(Sc2nc(C)nc3sc4c(c23)CCC4)c2c3c(sc2n1)CCC3 — inhibition (DYRK1A; enzyme activity, inhibitor, ADP detection; 10 µM): 47.4%
C#Cc1cc(-c2cc(Nc3nc(N[C@@H](C)c4ccc(F)cn4)ncc3Cl)n[nH]2)ccc1C=O — inhibition (Dual specificity tyrosine-phosphorylation-regulated kinase 3 (DYRK3, Homo sapiens, UniProt O43781); enzyme activity, inhibitor; 0.2 µM): 4.84%
Brc1cc(Br)c2ccncc2c1Br — inhibition (DYRK1A; enzyme activity, inhibitor, ADP detection; 10 µM): 41.5%
N#Cc1ccc(NC(=O)Nc2ccccc2)cc1 — inhibition (PDGFRB; cell-free assay, competition with immobilised ligand; 25 µM): 67%
COc1ccc2oc(-c3ccc4nc(N)oc4c3)c/c(=N\c3ccccc3NC(=O)CCN)c2c1 — remaining binding (Dual specificity tyrosine-phosphorylation-regulated kinase 1B (DYRK1B, Homo sapiens, UniProt Q9Y463); binding, competition with immobilised ligand; 1 µM): 102%
